Measurements published in ChEMBL document CHEMBL1156936, “2,3-Diamino acid modifying 3S-tetrahydroisoquinoline-3-carboxylic acids: leading to a class of novel agents with highly unfolded conformation, selective in vitro anti-platelet aggregation and potent in vivo anti-thrombotic activity” (Bioorg Med Chem, 2010).
Square brackets hold non-standard residues; d marks the D form. Peptide text beside a SMILES is read from it. Tic = O=C(O)[C@@H]1Cc2ccccc2CN1

Tests used:
Platelet [1] = assay: Inhibition of adenosine diphosphate-induced pig platelet aggregation measured for 5 mins; format: functional, cell-based; conditions: Sus scrofa
Platelet [2] = assay: Inhibition of arachidonic acid-induced pig platelet aggregation measured for 5 mins; format: functional, cell-based; conditions: Sus scrofa
Platelet [3] = assay: Inhibition of platelet activating factor-induced pig platelet aggregation measured for 5 mins; format: functional, cell-based; conditions: Sus scrofa
Platelet [4] = assay: Inhibition of thrombin-induced pig platelet aggregation measured for 5 mins; format: functional, cell-based; conditions: Sus scrofa
How it was run: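 Pig blood spun at 1000g for 10 min to give PRP and at 1500g for 10 min to give PPP. Platelets adjusted to 2×10⁸/ml with autologous PPP, and 0.5 ml is pre-mixed with NS or drug at six tenfold-spaced final concentrations. After baseline the agonist is added (thrombin final 0.1 U/ml). Optical aggregation is read at 37 °C for 5 min. Peak height is taken as maximal aggregation, and % inhibition is calculated against NS. Run in sextuplicate; IC50 from the concentration–inhibition curve.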

Rattus norvegicus [5] = assay: Antithrombotic activity in Wistar rat assessed as reduction of thrombus weight at 30 nmol/kg, iv; format: functional
How it was run: (§1)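 Male Wistar rats (250–300 g) with an arteriovenous shunt: a polyethylene tube holding a thread joins the right carotid artery to the left jugular vein. Heparin sodium is injected through the tube, then vehicle (NS) or drug dissolved in NS and kept on ice. Blood flows for 15 min, and the wet thrombus on the thread is weighed. Analysis by ANOVA.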

Rattus norvegicus [6] = assay: Antithrombotic activity in Wistar rat assessed as reduction of thrombus weight at 30 nmol/kg, po; format: functional
How it was run: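 Drug in NS (or NS alone, 0.6 ml) is given orally to male Wistar rats (250–300 g), then pentobarbital sodium 80.0 mg/kg ip. Thirty min later the right carotid artery and left jugular vein are exposed and joined by a heparinized thread-containing shunt. Blood flows for 15 min, and the wet thrombus is weighed. n=12; analysis by ANOVA.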

Rattus norvegicus [7] = assay: Antithrombotic activity in Wistar rat assessed as reduction of thrombus weight at 165 umol/kg, iv; format: functional; how it was run: as §1
Rattus norvegicus [8] = assay: Antithrombotic activity in iv dosed Wistar rat assessed as reduction of thrombus weight; format: functional, organism-based; how it was run: as §1
Rattus norvegicus [9] = assay: Antithrombotic activity in Wistar rat assessed as reduction of thrombus weight at 3 nmol/kg, iv; format: functional; how it was run: as §1
Rattus norvegicus [10] = assay: Antithrombotic activity in Wistar rat assessed as reduction of thrombus weight at 0.3 nmol/kg, iv; format: functional; how it was run: as §1
Rattus norvegicus [11] = assay: Antithrombotic activity in Wistar rat assessed as reduction of thrombus weight at 0.03 nmol/kg, iv; format: functional; how it was run: as §1
Rattus norvegicus [12] = assay: Antithrombotic activity in Wistar rat assessed as reduction of thrombus weight at 15 umol/kg, iv; format: functional; how it was run: as §1

Row | Structure (SMILES) | IC50 (Platelet [1]) [nM] | IC50 (Platelet [2]) [nM] | IC50 (Platelet [3]) [nM] | IC50 (Platelet [4]) [nM] | Activity (Rattus norvegicus [5]) [mg] | Activity (Rattus norvegicus [6]) [mg] | Activity (Rattus norvegicus [7]) [mg] | Activity (Rattus norvegicus [8]) | Activity (Rattus norvegicus [9]) [mg] | Activity (Rattus norvegicus [10]) [mg] | Activity (Rattus norvegicus [11]) [mg] | Activity (Rattus norvegicus [12]) [mg]
1 | NC(=O)CC[C@H](NC(=O)[C@@H]1Cc2ccccc2CN1C(=O)[C@@H](N)CCC(N)=O)C(=O)O (H-Gln-[Tic]-Gln-OH) | 2.55 | 8.37 | 5.72 | 9.13 | 18.13 | 18.23 | – | – | – | – | – | –
2 | CC(=O)Oc1ccccc1C(=O)O [ASPIRIN] | – | – | – | – | – | – | 13.22 | – | – | – | – | –
3 | N[C@@H](CCC(=O)O)C(=O)N1Cc2ccccc2C[C@H]1C(=O)N[C@@H](CCC(=O)O)C(=O)O (H-Glu-[Tic]-Glu-OH) | 2.19 | 9.86 | 4.19 | 10.3 | 18.95 | – | – | – | – | – | – | –
4 | NC(=O)C[C@H](NC(=O)[C@@H]1Cc2ccccc2CN1C(=O)[C@@H](N)CC(N)=O)C(=O)O (H-Asn-[Tic]-Asn-OH) | 3.07 | 8.28 | 5.39 | 8.43 | 17.95 | 16.88 | – | – | – | – | – | –
5 | N[C@@H](Cc1c[nH]cn1)C(=O)N1Cc2ccccc2C[C@H]1C(=O)N[C@@H](Cc1cnc[nH]1)C(=O)O (H-His-[Tic]-His-OH) | 2.84 | 9.38 | 5.57 | 10 | 20.91 | – | – | – | – | – | – | –
6 | N[C@@H](Cc1ccccc1)C(=O)N1Cc2ccccc2C[C@H]1C(=O)N[C@@H](Cc1ccccc1)C(=O)O (H-Phe-[Tic]-Phe-OH) | 2.23 | 7.84 | 4.92 | 8.87 | 22.51 | – | – | – | – | – | – | –
7 | NCC(=O)N1Cc2ccccc2C[C@H]1C(=O)NCC(=O)O (H-Gly-[Tic]-Gly-OH) | 2.44 | 7.95 | 5.15 | 10.6 | 25.2 | – | – | – | – | – | – | –
8 | N[C@@H](Cc1ccc(O)cc1)C(=O)N1Cc2ccccc2C[C@H]1C(=O)N[C@@H](Cc1ccc(O)cc1)C(=O)O (H-Tyr-[Tic]-Tyr-OH) | 2.58 | 8.83 | 4.52 | 9.84 | 18.79 | – | – | – | – | – | – | –
9 | NCCCC[C@H](NC(=O)[C@@H]1Cc2ccccc2CN1C(=O)[C@@H](N)CCCCN)C(=O)O (H-Lys-[Tic]-Lys-OH) | 3.73 | 9.64 | 5.67 | 8.98 | 18.65 | 19.72 | – | – | – | – | – | –
10 | N=C(N)NCCC[C@H](NC(=O)[C@@H]1Cc2ccccc2CN1C(=O)[C@@H](N)CCCNC(=N)N)C(=O)O (H-Arg-[Tic]-Arg-OH) | 3.15 | 9.17 | 6.07 | 9.87 | 10.61 | 15.15 | – | Dose-dependent effect | 16.29 | – | 19.71 | –
11 | O=C(O)[C@@H]1Cc2ccccc2CN1 | – | – | – | – | – | – | – | – | – | – | – | 21.52

Second part, led by results:

Row | IC50 (Platelet [1]) [nM] | IC50 (Platelet [2]) [nM] | IC50 (Platelet [3]) [nM] | IC50 (Platelet [4]) [nM] | Structure (SMILES) | Activity (Rattus norvegicus [5]) [mg] | Activity (Rattus norvegicus [6]) [mg] | Activity (Rattus norvegicus [7]) [mg] | Activity (Rattus norvegicus [8]) | Activity (Rattus norvegicus [9]) [mg] | Activity (Rattus norvegicus [10]) [mg] | Activity (Rattus norvegicus [11]) [mg] | Activity (Rattus norvegicus [12]) [mg]
12 | 2.57 | 8.17 | 5.03 | 10 | CC(C)C[C@H](NC(=O)[C@@H]1Cc2ccccc2CN1C(=O)[C@@H](N)CC(C)C)C(=O)O (H-Leu-[Tic]-Leu-OH) | 19.53 | – | – | – | – | – | – | –
13 | 2.17 | 7.99 | 5.36 | 10.2 | N[C@@H](CO)C(=O)N1Cc2ccccc2C[C@H]1C(=O)N[C@@H](CO)C(=O)O (H-Ser-[Tic]-Ser-OH) | 20.97 | – | – | – | – | – | – | –
14 | 2.89 | 10 | 4.14 | 10.8 | C[C@@H](O)[C@H](N)C(=O)N1Cc2ccccc2C[C@H]1C(=O)N[C@H](C(=O)O)[C@@H](C)O (H-Thr-[Tic]-Thr-OH) | 14.32 | 17.53 | – | Dose-dependent effect | 20.95 | 28.63 | – | –
15 | 3.48 | 9.55 | 4.37 | 11.1 | N[C@@H](CC(=O)O)C(=O)N1Cc2ccccc2C[C@H]1C(=O)N[C@@H](CC(=O)O)C(=O)O (H-Asp-[Tic]-Asp-OH) | 20.49 | – | – | – | – | – | – | –
16 | 2.57 | 9.08 | 5.87 | 9.25 | CC(C)[C@H](N)C(=O)N1Cc2ccccc2C[C@H]1C(=O)N[C@H](C(=O)O)C(C)C (H-Val-[Tic]-Val-OH) | 19.42 | – | – | – | – | – | – | –
17 | 2.36 | 8.73 | 5.6 | 9.48 | C[C@H](N)C(=O)N1Cc2ccccc2C[C@H]1C(=O)N[C@@H](C)C(=O)O | 17.12 | 18.89 | – | Dose-dependent effect | 23.35 | 29.77 | – | –
18 | 3.26 | 8.18 | 6.32 | 9.64 | N[C@@H](CS)C(=O)N1Cc2ccccc2C[C@H]1C(=O)N[C@@H](CS)C(=O)O (H-Cys-[Tic]-Cys-OH) | 19.35 | – | – | – | – | – | – | –
19 | 2.89 | 8.92 | 5.64 | 11.3 | CC[C@H](C)[C@H](N)C(=O)N1Cc2ccccc2C[C@H]1C(=O)N[C@H](C(=O)O)[C@@H](C)CC (H-Ile-[Tic]-Ile-OH) | 24.3 | – | – | – | – | – | – | –
20 | 3.42 | 8.19 | 4.91 | 9.99 | CSCC[C@H](NC(=O)[C@@H]1Cc2ccccc2CN1C(=O)[C@@H](N)CCSC)C(=O)O (H-Met-[Tic]-Met-OH) | 19.36 | – | – | – | – | – | – | –
